Data on 41 molecules can be found in ChEMBL document CHEMBL1129612, “New low-density lipoprotein receptor upregulators acting via a novel mechanism” (J Med Chem, 1996).

The subject of this assay is HepG2. The assay is described as follows: Compound was tested in vitro for up-regulation of low density lipoprotein (LDL) receptor in human hepatocytes (HepG2 cells) at a concentration 3 uM. It is filed as functional. In short, it runs like this: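 HepG2 cells (passage ≤10, DMEM with FCS, 5% CO2, 37 °C) plated at 10 000 cells/well and grown 3 days to 80% confluence. Compound at 3 µM added in DMEM with 1% BSA for 24 h. Cell-surface LDL receptors measured by fluorescence immunoassay: MAC-C7 antibody, then alkaline phosphatase-conjugated anti-mouse IgG, substrate ATTAPHOS. Cell number read by propidium iodide. Five replicates, mean % increase.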
Regarding `Cc1ccc(NC(=O)CCC2CCCCC2)cc1NC(=O)C1CCCCC1`, the Activity amounted to 0%.

As to `Cc1ccc(NC(=O)CCC2CCCCC2)cc1NC(=O)c1cccnc1`, the Activity stood at 83%.

For `Cc1ccc(C(=O)CCCC2CCCCC2)cc1NC(=O)c1cccnc1`, the Activity came out at 111%.

`Cc1ccc(NC(=O)CCC2CCCCC2)cc1/C=C(\C#N)c1ccc(O)cc1`: the Activity is reported as 21%.

Take `Cc1ccc(NC(=O)CCC2CCCCC2)cc1-c1nc2cc(O)ccc2[nH]1`: the Activity was found to be 134%.

As to `Cc1ccc(NC(=O)CCC2CCCCC2)cc1NC(=O)c1ccncc1`, the Activity is reported as -5%.

Consider `COC(=O)c1ccc(C(=O)Nc2cc(NC(=O)CCC3CCCCC3)ccc2C)cc1`, for which the Activity is recorded as 3%.

With `CC(=O)Oc1ccc(C(=O)Nc2cc(NC(=O)CCC3CCCCC3)ccc2C)cc1`, the Activity amounted to 82%.

For `Cc1ccc2[nH]c(-c3cc(NC(=O)CCC4CCCCC4)ccc3C)nc2c1`, the Activity was determined as 91%.

For the molecule `CCCCCCCCC(=O)Nc1ccc(C)c(NC(=O)c2ccc(O)cc2)c1`, the Activity is -10%.

With `Cc1ccc(NC(=O)CCCC2CCCCC2)cc1NC(=O)c1ccc(O)cc1`, the Activity was 32%.

Turning to `Cc1ccc(C(=O)NCCC2CCCCC2)cc1NC(=O)c1ccc(O)cc1`, the Activity is given as 75%.

Take `Cc1ccc(NC(=O)CCN2CCCCC2)cc1NC(=O)c1ccc(O)cc1`: the Activity was -2%.

Consider `COc1ccc(NC(=O)CCC2CCCCC2)cc1NC(=O)c1ccc(OC(C)=O)cc1`, for which the Activity is -13%.

For the molecule `O=C(CCC1CCCCC1)Nc1ccc(Cl)c(NC(=O)c2ccc(O)cc2)c1`, the Activity is listed as 8%.

Consider `CC(=O)Oc1ccc(C(=O)Nc2cc(NC(=O)COC3CCCCC3)ccc2C)cc1`, for which the Activity was found to be 17%.

Consider `Cc1ccc(NC(=O)CCC2CCCCC2)cc1NC(=O)c1ccc2c(c1)OCO2`, for which the Activity is reported as 111%.

With `Cc1ccc(NC(=O)CCC2CCCCC2)cc1/C=C(\C#N)c1cccnc1`, the Activity was 126%.

Consider `O=C(CCC1CCCCC1)Nc1ccc(O)c(NC(=O)c2ccc(O)cc2)c1`, for which the Activity was -3%.

For the molecule `Cc1ccc(NC(=O)CCC2CCCCC2)cc1-c1nc2ccccc2[nH]1`, the Activity worked out at 45%.

For `Cc1ccc(NC(=O)CCC2CCCCC2)cc1NCc1ccc(O)cc1`, the Activity was -11%.

With `Cc1ccc(NC(=O)CCC2CCCCC2)cc1NC(=O)c1cccc(O)c1`, the Activity came to 59%.

`Cc1ccc(NC(=O)CCC2CCCCC2)cc1C(=O)Nc1ccc(O)cc1`: the Activity is 60%.

Regarding `O=C(CCC1CCCCC1)Nc1ccc(Br)c(NC(=O)c2ccc(O)cc2)c1`, the Activity stood at 6%.

On to `Cc1ccc(NC(=O)NCC2CCCCC2)cc1NC(=O)c1ccc(O)cc1`, for which the Activity was 10%.

Take `Cc1ccc(C(=O)CCCC2CCCCC2)cc1NC(=O)c1ccc(O)cc1`: the Activity is reported as 10%.

With `Cc1ccc(NC(=O)CCC2CCCCC2)cc1NC(=O)c1ccc(O)cc1`, the Activity came to 80%.

For `Cc1ccc(NC(=O)CC2CCCCC2)cc1NC(=O)c1ccc(O)cc1`, the Activity turned out to be 3%.

`Cc1ccc(NC(=O)CCC2CCCCC2)cc1NC(=O)c1ccccc1O`: the Activity came out at 0%.

For the molecule `Cc1ccc(NC(=O)CCC2CCCC2)cc1NC(=O)c1ccc(O)cc1`, the Activity was 25%.

As to `Cc1ccc(NC(=O)CCC2CCCCC2)cc1NC(=O)c1ccc(CO)cc1`, the Activity was 44%.

As for `Cc1ccc(NC(=O)CCc2ccccc2)cc1NC(=O)c1ccc(O)cc1`, the Activity is listed as -20%.

Turning to `O=C(CCC1CCCCC1)Nc1ccc(F)c(NC(=O)c2ccc(O)cc2)c1`, the Activity is recorded as 12%.

As to `CC[C@H](C)C(=O)O[C@H]1C[C@@H](C)C=C2C=C[C@H](C)[C@H](CC[C@@H]3C[C@@H](O)CC(=O)O3)[C@H]21` [LOVASTATIN], the Activity is 70%.

For `Cc1ccc(NC(=O)OCC2CCCCC2)cc1NC(=O)c1ccc(O)cc1`, the Activity came out at 16%.

For `Cc1ccc(NC(=O)CCC2CCCCC2)cc1NC(=O)c1ccccc1`, the Activity is on record as 50%.

Regarding `Cc1ccc(NC(=O)CCC2CCCCC2)cc1NC(=O)c1cc[n+]([O-])cc1`, the Activity was 7%.

On to `Cc1ccc(NC(=O)CCC2CCCCC2)cc1/C=C(\C#N)c1ccc2c(c1)OCO2`, for which the Activity was 108%.

`Cc1ccc(NC(=O)CCC2CCCCC2)cc1NC(=O)c1ccc(N)cc1`: the Activity came to 58%.

With `Cc1ccc(NC(=O)CCC2CCCCC2)cc1NC(=O)c1ccc([N+](=O)[O-])cc1`, the Activity amounted to 11%.

Consider `CC(=O)Oc1ccc(C(=O)Nc2cccc(NC(=O)CCC3CCCCC3)c2)cc1`, for which the Activity amounted to 6%.
